High-throughput results (PubChem BioAssay)
Shown are actives, neighbours in structure and some others; about 4.6% of the full set was active somewhere.
Arbovirus inh – antivirals against arbovirus infection, primary screen, cell-based, full library, 10K replicate subset. 200,000 tested, 0.37% active. AID 1251, 2008. arbovirus infection cell-based antiviral screen. inhibition, % at 10 µM; in the data active = inhibition above about 30%
WT yeast gro inh – growth inhibition of WT strain, primary screen, mitochondrial fusion inhibitor project, WT and mutant strains, chemical genetic. 190,000 tested, 2.1% active. mitochondrial fusion phenotypic screen. inhibition, % at 10 µM. AID 1362, 2008; in the data active = inhibition above about 58%; tested in S. cerevisiae
Hck Nef HTS – inhibitors of Nef-activated human Hck kinase, primary screen, biochemical, Z-Lyte FRET, 384-well, Hck-YEEI; Tyrosine-protein kinase HCK (Homo sapiens), P08631; Recombinant Hck-YEEI plus Nef, Z-Lyte FRET kinase assay; inhibition, % at 20 µM; 220,000 tested, 0.68% active; AID 463187, 2010;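 active = Hck-Nef kinase inhibition above about 50%, limit read from the data; inactive = inhibition below that limit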;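 also: 0% = DMSO with Hck plus Nef and 100% = Hck alone without Nef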
Calb biofilm kill – clotrimazole potentiators killing C. albicans biofilm, primary screen, 4-compound mixtures; C. albicans biofilm persisters + clotrimazole, fluorescence viability; primary screen in compound mixtures of four per well; inhibition, % at 7.6 µM; 120,000 tested, 0.02% active; AID 1242, 2008;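 active = inhibition above 30.3% in the primary screen of four-compound pools, then above 30% when the compound was retested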;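 also: compounds exposed to preformed 24 h biofilms for 48 h; 0% = untreated biofilm control and 100% = clotrimazole plus chlorhexidine kill blank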
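Assay system: C. albicans biofilms / Medium: RPMI/MOPS medium, pH 7.0 / Schedule: biofilm formation 24 h, compound exposure 48 h, 37 °C / Measured by: Alamar Blue fluorescence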
RAM inhibit – inhibitors of the yeast RAM network, primary screen, dse1pr::URA3 reporter, 5-FOA selection. S. cerevisiae dse1pr::URA3 reporter, 5-FOA growth OD615, 2 d; analog-sensitive cbk1-as2 kinase mutant strain. inhibition, % at 50 µM. 190,000 tested, 1.8% active;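 active = inhibition above a set limit, 3 SD over mean compound inhibition, cut at about 8.4% in these data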;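 also: 0% = DMSO-only wells with no growth and 100% = 10 µM 1-NA-PP1 full growth; inhibition rescues growth on 5-FOA so higher OD means more RAM inhibition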
p47phox inh – p47phox/p22phox peptide binding inhibitors, primary screen, biochemical, uHTS, NADPH oxidase regulatory subunit. inhibition, % at 24.7 µM. Neutrophil cytosol factor 1 (Homo sapiens), P14598. AID 1274, 2008. fluorescence polarization, 2 h. 220,000 tested, 0.53% active;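 active = inhibition above about 30%, limit read from the data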;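 also: 0% = p47phox with labelled peptide and 100% = labelled peptide alone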
Target sequence (P14598 whole entry, looked up): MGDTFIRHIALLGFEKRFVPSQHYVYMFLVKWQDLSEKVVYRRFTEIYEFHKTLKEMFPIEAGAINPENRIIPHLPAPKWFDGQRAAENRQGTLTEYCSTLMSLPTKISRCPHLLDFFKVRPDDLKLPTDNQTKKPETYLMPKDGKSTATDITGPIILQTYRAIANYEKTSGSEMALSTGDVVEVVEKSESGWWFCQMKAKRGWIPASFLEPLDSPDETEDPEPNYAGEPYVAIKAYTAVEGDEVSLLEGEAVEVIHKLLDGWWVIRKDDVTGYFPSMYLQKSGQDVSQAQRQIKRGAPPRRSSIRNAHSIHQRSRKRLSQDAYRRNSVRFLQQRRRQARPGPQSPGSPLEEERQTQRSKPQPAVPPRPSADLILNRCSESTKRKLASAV
* hit, by the source's call; x = no result shown; + = active, no number.

SMILES	Arbovirus inh	WT yeast gro inh	Hck Nef HTS	Calb biofilm kill	RAM inhibit	p47phox inh
O=C(NNc1ccccc1Br)C(O)(c1cccc(C(F)(F)F)c1)c1cccc(C(F)(F)F)c1	-30	-3	-4	16	4	-14
O=C(NCCN1CCOCC1)c1ccc(F)cc1	3	x	1	x	0	-11
COc1ccc(C(=O)/C=C/Nc2ccc(C)cn2)cc1OC	-12	3	12	-10	2	9
O=C(O)CCNC1CCCCC1	x	x	19	18	x	-16
CC(=O)COc1cc(C)cc2oc(=O)c(C)c(C)c12	-8	66*	0	x	2	7
Cc1ccc(-c2cc(C(=O)N/N=C/C(Br)=C/c3ccccc3)n[nH]2)o1	-8	61*	31	11	-1	0
O=C(CSc1ccc2c(c1)OCCO2)Nc1ncc(Cl)cc1Cl	13	8	-14	x	0	-9
N#Cc1c(NC(=O)CSc2nnc(-c3ccccc3)o2)sc2c1CCCC2	32*	-5	-1	x	2	-16
Cc1ccc(NC(=O)c2ccc(N/N=C/c3cccc(O)c3)c([N+](=O)[O-])c2)cc1	-17	-1	2	x	9.0*	-150
CC1(C)CC2CC(C)(CN2Cc2c(O)ccc3ccccc23)C1 (stereo not given)	14	5	29	8	1	-5
O=C(O)CCNS(=O)(=O)c1ccc2c(c1)OCCCO2	1	5	-16	33	0	-1
c1ccc(Cn2c(CNc3nc4ccccc4n3CCN3CCCCC3)nc3ccccc32)cc1	-36	64*	7	14	0	1
Cc1ccccc1OCC(=O)Nc1ccccc1-c1ccccc1NC(=O)COc1ccccc1C	-8	11	6	-7	9.4*	-19
CCN(CC)C(=O)Cn1cc(C(=O)C(=O)NCc2ccco2)c2ccccc21	17	11	7	14	0	2
COC(=O)c1cc(C(=O)OCC(=O)NC2CCS(=O)(=O)C2)cc([N+](=O)[O-])c1 (stereo not given)	6	-10	16	2	-1	2
COc1ccccc1CCN1C(=S)NC(C)(C)CC1(C)O (stereo not given)	6	70*	0	x	1	-4
O=C(COC(=O)c1ccc(NS(=O)(=O)c2cccs2)cc1)NCc1ccco1	x	x	57*	25	x	-13
C=CCNC(=O)c1ccccc1NC(=O)C1COc2ccccc2O1 (stereo not given)	7	-11	26	16	6	-12
COc1cc(C(=O)N2CCC(O)(c3ccccc3)CC2)cc(OC)c1OC	7	2	3	x	1	0
CCOc1ccc(NC(=O)CSCc2cnn(-c3ccccc3)c2-n2cccc2)cc1	4	36	-2	x	10*	-50
COc1ccc(/C=N/Nc2nnc(Cc3ccc(OC)c(OC)c3)c(=O)[nH]2)cc1OC	-6	-10	5	8	9.7*	8
Cc1ccccc1NC(=S)NCc1ccc2[nH]c3c(c2c1)CCCC3	-34	79*	-4	16	4	-9
CN(C)C(=S)NC(=O)C12CC3CC(C)(CC(C)(C3)C1)C2	x	x	8	9	x	-4
Cc1cccc(Sc2nc(-c3ccccc3)ncc2C(=O)O)c1	32*	-16	17	13	3	5
COc1cccc(-n2c(=O)c3c(C)c(C(=O)N(C)C)sc3n(CC(=O)NCC3CCCO3)c2=O)c1 (stereo not given)	-3	-2	27	16	1	0
CCc1cc(=O)oc2cc(OCC(=O)O)c(Cl)cc12	1	14	0	x	2	-2
O=C(NCc1ccccc1)c1cccc(COc2cccc(Cl)c2)c1	-28	67*	2	x	9.2*	-1
COc1ccc(N2C(=O)CC2(C#N)c2ccc(OCc3ccccc3)cc2)cc1 (stereo not given)	-13	-6	2	10	11*	-24
COc1cccc(NC(=O)C(=S)NC2CCCCC2)c1	6	59*	19	4	2	-3
O=C(O)/C(=C\c1ccco1)NC(=O)c1cccc2ccccc12	5	x	0	x	2	127*
